Measured values published in ChEMBL document CHEMBL2169869, “Assay and inhibition of diacylglycerol lipase activity” (Bioorg Med Chem Lett, 2012).
Activity calls are given as the source filed them. No cut-off for these calls is given here.

Key:
[1] = target: T1, Diacylglycerol lipase-alpha (Mus musculus) (UniProt Q6WQJ1); experiment: Inhibition of mouse DAGLalpha expressed in HEK293T cell membrane using [14C]SAG substrate at 1000 nM by scintillation counting based radio-TLC assay; format: cell membranes; settings: HEK-293T
T1 sequence (whole entry): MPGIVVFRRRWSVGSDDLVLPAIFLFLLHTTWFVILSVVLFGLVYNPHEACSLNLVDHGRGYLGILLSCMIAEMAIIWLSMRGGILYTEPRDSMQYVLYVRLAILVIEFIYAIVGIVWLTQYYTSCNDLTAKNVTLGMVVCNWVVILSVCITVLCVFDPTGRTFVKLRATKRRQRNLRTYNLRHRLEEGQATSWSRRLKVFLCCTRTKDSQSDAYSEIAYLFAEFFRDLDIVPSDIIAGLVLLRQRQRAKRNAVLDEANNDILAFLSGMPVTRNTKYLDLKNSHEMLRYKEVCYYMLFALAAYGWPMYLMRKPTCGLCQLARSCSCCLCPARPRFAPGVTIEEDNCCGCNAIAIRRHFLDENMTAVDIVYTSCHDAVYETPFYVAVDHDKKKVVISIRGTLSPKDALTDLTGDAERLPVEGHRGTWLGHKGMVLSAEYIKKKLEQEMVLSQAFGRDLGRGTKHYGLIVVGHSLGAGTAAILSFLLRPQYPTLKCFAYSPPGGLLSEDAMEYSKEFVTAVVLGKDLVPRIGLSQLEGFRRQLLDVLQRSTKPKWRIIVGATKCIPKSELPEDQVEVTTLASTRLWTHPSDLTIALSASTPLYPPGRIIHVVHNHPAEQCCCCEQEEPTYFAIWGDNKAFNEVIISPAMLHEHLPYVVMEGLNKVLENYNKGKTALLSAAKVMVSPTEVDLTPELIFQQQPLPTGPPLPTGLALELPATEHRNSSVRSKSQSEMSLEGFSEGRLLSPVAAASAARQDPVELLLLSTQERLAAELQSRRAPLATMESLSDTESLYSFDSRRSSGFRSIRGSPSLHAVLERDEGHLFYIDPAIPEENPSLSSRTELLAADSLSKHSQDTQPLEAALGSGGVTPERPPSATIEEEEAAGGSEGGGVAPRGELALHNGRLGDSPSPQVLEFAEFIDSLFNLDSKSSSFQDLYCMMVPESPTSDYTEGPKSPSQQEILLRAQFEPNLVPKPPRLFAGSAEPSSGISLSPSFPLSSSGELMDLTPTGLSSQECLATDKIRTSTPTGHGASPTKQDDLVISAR

[2] = target: T2, Diacylglycerol lipase-alpha (Homo sapiens) (UniProt Q9Y4D2); experiment: Inhibition of human DAGLalpha expressed in HEK293T cell membrane using [14C]SAG substrate at 10 uM in detergent free solution by scintillation counting based radio-TLC assay; settings: HEK-293T
T2 sequence (whole entry): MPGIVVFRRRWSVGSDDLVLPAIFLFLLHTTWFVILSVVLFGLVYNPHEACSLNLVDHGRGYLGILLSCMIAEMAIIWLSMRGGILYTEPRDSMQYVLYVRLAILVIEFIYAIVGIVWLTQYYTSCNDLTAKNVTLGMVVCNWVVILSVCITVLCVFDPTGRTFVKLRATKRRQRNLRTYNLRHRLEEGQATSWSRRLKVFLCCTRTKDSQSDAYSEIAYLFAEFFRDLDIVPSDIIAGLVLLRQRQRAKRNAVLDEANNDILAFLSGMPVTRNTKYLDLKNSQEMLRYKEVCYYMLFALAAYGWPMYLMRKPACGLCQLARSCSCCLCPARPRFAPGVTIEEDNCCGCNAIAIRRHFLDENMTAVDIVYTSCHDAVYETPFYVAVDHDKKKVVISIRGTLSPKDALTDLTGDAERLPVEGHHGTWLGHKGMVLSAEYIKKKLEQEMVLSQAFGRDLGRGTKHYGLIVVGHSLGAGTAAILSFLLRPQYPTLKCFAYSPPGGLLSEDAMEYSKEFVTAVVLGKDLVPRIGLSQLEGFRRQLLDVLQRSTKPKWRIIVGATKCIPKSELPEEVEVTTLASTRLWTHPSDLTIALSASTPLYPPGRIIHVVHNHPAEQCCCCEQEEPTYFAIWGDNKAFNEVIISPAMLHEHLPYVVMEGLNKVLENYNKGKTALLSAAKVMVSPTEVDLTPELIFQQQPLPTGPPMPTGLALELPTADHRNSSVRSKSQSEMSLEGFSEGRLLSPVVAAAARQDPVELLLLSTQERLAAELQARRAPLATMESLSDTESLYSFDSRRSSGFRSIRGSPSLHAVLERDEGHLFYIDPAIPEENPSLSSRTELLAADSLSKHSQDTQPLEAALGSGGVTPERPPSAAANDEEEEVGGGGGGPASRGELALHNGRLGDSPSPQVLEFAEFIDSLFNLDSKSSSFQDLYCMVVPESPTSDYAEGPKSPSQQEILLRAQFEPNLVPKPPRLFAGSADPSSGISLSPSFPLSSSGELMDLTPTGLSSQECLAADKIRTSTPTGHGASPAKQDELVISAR

[3] = Inhibition of porcine pancreatic lipase type 2 by FRET assay; design: species or system Sus scrofa
Method in brief: (§1)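 Purified enzymes: bacterial lipoprotein lipase (0.46 μg) or porcine pancreatic lipase type II (1.0 μg, suspended in 1:9 DMSO/water). Run in 50 mM Tris pH 7.4 with 10 mM CaCl2. Substrate was the pyrene-dinitrophenyl ether lipid FRET reporter at 25 μM, with compounds screened at 10 μM. Fluorescence was read at ex 320/em 400 nm, and percent inhibition was taken at 1.5 h; n = 1 or 2.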

[4] = Inhibition of bacterial lipoprotein lipase by FRET assay; design: species or system Bacteria; method in brief: as §1
[5] = target: T2, Diacylglycerol lipase-alpha (Homo sapiens); experiment: Inhibition of human DAGLalpha expressed in HEK293T cell membrane using [14C]SAG substrate at 10 uM using JZL184 pretreated protein in detergent free solution by […]; format: cell-based; settings: HEK-293T

SMILES | inhibition [1] [%] | also measured
CCCCCCCCCCC[C@@H](C[C@@H]1OC(=O)[C@H]1CCCCCC)OC(=O)[C@@H](NC=O)[C@@H](C)CC | 96 | 
CCCCCCCCCCC[C@@H](C[C@@H]1OC(=O)[C@H]1CCCCCC)OC(=O)[C@H](CC)NC=O | 96 | 
CCCCCCCCCCC[C@@H](C[C@@H]1OC(=O)[C@H]1CCCCCC)OC(=O)[C@H](CC(C)C)NC=O [ORLISTAT] |  | inhibition [2]: 100%; IC50 [3]: < 0.001 µM; IC50 [4]: 0.1 µM
CCCCCCCCCCC[C@@H](C[C@@H]1OC(=O)[C@H]1CCCCCC)OC(=O)[C@H](NC=O)[C@H](C)CC | 69 | 
CCCCCCCCCCC[C@@H](C[C@@H]1OC(=O)[C@H]1CCCCCC)OC(=O)[C@H](NC=O)[C@@H](C)CC | 75 | 
O=C(Oc1ccc([N+](=O)[O-])cc1)N1CCC(C(O)(c2ccc3c(c2)OCO3)c2ccc3c(c2)OCO3)CC1 |  | inhibition [2]: inactive; inhibition [5]: 44%
CCCCCCCCCCC[C@@H](C[C@@H]1OC(=O)[C@H]1CCCCCC)OC(=O)[C@@H](NC=O)[C@H](C)CC | 88 | 
